Bioassay records (PubChem BioAssay)
This is a sample that favours compounds with a hit; in the whole collection about 1.6% have one here.
Neddylation inh = cullin neddylation inhibition. TR-FRET cullin neddylation, biochemical. calls only at 25 µM. hit rate 0.58% among 360,000; in the data active = inhibition above about 36%
Apaf1 inhib = inhibitors of human Apaf-1 apoptosome; O14727; reconstituted apoptosome caspase-3 activity, DEVD-Rh110 fluorescence; inhibition, % at 20 µM; hit rate 0.71% among 330,000; active = inhibition of at least 40% at 20 µM;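 note: plate controls were DMSO wells for no effect and DEVD-CHO caspase inhibitor wells for full effect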
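Material: cell-free apoptosome with Apaf-1, procaspase-3 and caspase-9; Buffer or medium: Hepes pH 7.5 with detergent and BSA; Reagent: cytochrome c trigger plus (Z-DEVD)2-Rh110 caspase-3 substrate; Times: compound with Apaf-1, dATP, procaspase-3 30 min, then 50 min reaction, room temperature; Technique: Rh110 fluorescence intensity.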
RAD54 branch = inhibitors of human RAD54 branch migration; Q92698; RAD54 Holliday junction branch migration, FAM/BHQ fluorescence; inhibition, % at 10.4 µM; hit rate 0.14% among 360,000;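 active = mean normalized replicate activity at least 40 and at least half of replicates scoring 40 or more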;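 note: 0% = median of neutral control wells and 100% = median of positive control wells; inhibitors cause a drop in the FAM fluorescence signal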
UBC13 polyUb = blocks human UBC13 polyubiquitin chain formation; TR-FRET; hit rate 0.47% among 330,000; P61088; inhibition, % at 20 µM; in the data active = inhibition above about 45%, passing the limit was not always enough
Target sequence (P61088 whole entry, looked up): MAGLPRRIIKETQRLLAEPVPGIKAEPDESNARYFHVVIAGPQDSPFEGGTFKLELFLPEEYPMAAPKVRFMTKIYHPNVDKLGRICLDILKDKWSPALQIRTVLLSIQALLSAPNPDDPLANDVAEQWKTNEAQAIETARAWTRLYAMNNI
RAD52 inh = RAD52 (human) annealing inhibition | recombinant RAD52 DNA annealing, FRET fluorescence | AID 651710 | hit rate 0.46% among 360,000 | inhibition, % at 18.7 µM | P43351;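 active = every replicate showing at least 50% inhibition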
Target sequence (P43351 whole entry, looked up): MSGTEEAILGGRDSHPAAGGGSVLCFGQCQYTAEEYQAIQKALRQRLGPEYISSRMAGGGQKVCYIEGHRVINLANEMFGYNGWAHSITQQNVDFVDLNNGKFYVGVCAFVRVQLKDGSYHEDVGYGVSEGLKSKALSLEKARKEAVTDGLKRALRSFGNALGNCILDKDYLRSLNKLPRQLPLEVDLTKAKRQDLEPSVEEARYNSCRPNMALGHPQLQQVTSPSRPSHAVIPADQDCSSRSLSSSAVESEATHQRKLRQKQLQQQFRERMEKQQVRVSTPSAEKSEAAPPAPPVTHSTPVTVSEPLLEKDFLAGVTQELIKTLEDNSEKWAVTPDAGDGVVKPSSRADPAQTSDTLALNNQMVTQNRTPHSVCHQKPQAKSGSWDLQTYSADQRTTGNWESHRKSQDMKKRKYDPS
FID counter = fluorescent intercalator displacement, NS3 helicase counter-screen; DNA fluorescent intercalator displacement, fluorescence; inhibition, % at 7.9 µM; hit rate 0.17% among 290,000; AID 1845; in the data active = inhibition above about 37%;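 note: 0% = vehicle and 100% = reference compound; higher means more ethidium bromide displaced from hairpin DNA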
Apaf-1 inh conf2 = Apaf-1 inhibition, single-dose confirmed | shares compounds with Apaf1 inhib | reconstituted apoptosome, caspase-3 DEVD-Rh110 fluorescence | inhibition, % at 20 µM | hit rate 25% among 1,800;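 active = mean inhibition of at least 40% at 20 µM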;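 note: plate controls were DMSO wells for no effect and DEVD-CHO caspase inhibitor control wells for full effect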
Rh110 interf inh = Rh110 signal interference in Apaf-1 inhibitor counter-screen; activation (fluorescence interference), % at 20 µM; 1,800 tested, under 10 active; Rh110 fluorescence interference, quenched caspase reaction; shares compounds with Apaf1 inhib;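 active = signal rise of 40% or more at 20 µM, treated as a fluorescence artifact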
Apaf1 inh interf = counter-screen for Apaf-1 inhibitors: fluorescence interference, dose response; 460 tested, under 10 active; shares compounds with Apaf1 inhib; fluorescence interference counterscreen, Apaf-1 assay format; IC50, µM; call rule not given here
* = called active by the depositor; i = inactive; · = no result shown.

SMILES	Neddylation inh	Apaf1 inhib	RAD54 branch	UBC13 polyUb	RAD52 inh	FID counter	Apaf-1 inh conf2	Rh110 interf inh	others
C[C@H](CO)N1C[C@H](C)[C@@H](CN(C)S(C)(=O)=O)OCCCC[C@H](C)Oc2ccc(NC(=O)CCCN(C)C)cc2C1=O	·	·	-3.4	·	-4.1	·	·	·
CCN(CC(=O)Nc1ccc(NC(C)=O)cc1)C(=O)c1ccccc1Sc1ccccc1C#N	i	55.7*	4.6	34.7	-4.6	·	37.3	6.3
N#Cc1c(N)n(CCNC(=O)c2ccc(Cl)cc2)c2nc3ccccc3nc12	·	66.5*	12.7	-1.7	·	-9.6	21.6	4.4
CC1(C)C=C2C(=NN(c3ccccc3)C(N)=C2C#N)CO1	i	47.4*	-10.1	-42.8	-27.6	-5.6	98.3*	3.6	Apaf1 inh interf=>100
CC1=CC(=C(C#N)c2nc3ccccc3s2)C=C(C)N1c1ccc(F)cc1	i	44.6*	-23.1	-20.9	-313.3	-11.0	23.9	0.0
COc1cc(Cn2c(N)c(C#N)c3nc4ccccc4nc32)cc(OC)c1	·	57.9*	5.3	21.7	·	-12.0	17.5	3.7
Cc1ccccc1N=Cc1cccc(O)c1O	i	73.8*	-12.2	-12.2	·	3.9	9.2	3.7
COc1ccccc1N1C(C)=CC(=C(C#N)c2nc3ccccc3s2)C=C1C	i	55.6*	·	-14.0	-138.5	-2.1	22.6	1.1
O=C(Nc1ccccn1)c1ccc2ccccc2c1O	i	45.2*	7.2	-1.0	-13.7	-1.4	4.8	6.7
CNc1nc2c(C)cccn2c(=O)c1C=NCc1ccccc1	i	23.6	4.7	9.7	·	-4.5	·	·
CN(C=[N+](C)C)c1cccc2c1C(=O)c1ccccc1C2=O	i	43.0*	·	-41.6	·	8.2	21.2	13.2
COC1=C(Nc2ccccc2)C(=O)c2ccccc2C1=O	i	60.8*	·	-165.6	·	8.6	25.5	9.2
Cc1cc(=O)oc2cc(OS(C)(=O)=O)ccc12	i	4.6	·	0.2	-0.4	-7.2	·	·
COCCn1c(N)c(C#N)c2nc3ccccc3nc21	·	51.7*	11.9	-2.6	·	1.1	14.8	4.7
O=C([C@H]1[C@H](CO)[C@H]2Cn3c(cccc3=O)[C@H]2N1Cc1ccccn1)N1CCC(Cc2ccccc2)CC1	·	·	·	·	-15.0	·	·	·
COc1cccc(NC(=O)C[C@H]2CC[C@H]3[C@@H](COc4ccc(NC(=O)c5ccccc5F)cc4C(=O)N3C)O2)c1	·	·	·	·	-4.9	·	·	·
CC(=O)N(Cc1ccc(F)cc1)C1=C(NCCc2ccccc2)C(=O)c2ccccc2C1=O	i	77.9*	0.5	-67.4	·	15.8	75.7*	2.6	Apaf1 inh interf=>100
Cc1cccnc1NC(=O)c1ccc(OCC2CCCO2)cc1 (stereo not given)	i	54.3*	12.2	19.4	6.6	·	34.3	5.8
CC(=O)[C@]1(O)Cc2c(O)c3c(c(O)c2[C@@H](O[C@H]2C[C@H](N)[C@H](O)[C@H](C)O2)C1)C(=O)c1ccccc1C3=O	·	46.6*	·	-406.1	·	·	15.2	-32.1
Cc1c(Cl)cnc(NC(=O)COC(=O)c2ccc([N+](=O)[O-])s2)c1Cl	i	40.4*	-8.5	-20.2	-48.0	1.8	33.1	-0.4
COc1cc(C(=O)NC2CCN(C)CC2)ccc1Nc1ncc2c(n1)N(C1CCCC1)CCC(=O)N2C(C)C	i	·	37.3	·	·	·	·	·
COc1ccc(/C=N/NC(=O)CCn2cnc(-c3ccccc3)c2-c2ccccc2)cc1	i	54.4*	·	11.2	29.6	-12.3	43.6*	11.1	Apaf1 inh interf=>100
COc1ccc(CN(C)C[C@H]2Oc3ccc(NC(=O)NC(C)C)cc3CC(=O)N([C@H](C)CO)C[C@H]2C)cc1	·	·	-35.6	·	-2.0	·	·	·
CCN(C(=S)NC(=O)c1ccco1)c1cccc2ccccc12	i	82.5*	-5.2	-20.8	-4.5	·	16.9	7.6
Cn1c(Cc2ccccc2)n[nH]c1=S	i	41.5*	·	8.8	-3.8	-1.2	2.2	2.5
SMILES	Neddylation inh	Apaf1 inhib	RAD54 branch	UBC13 polyUb	RAD52 inh	FID counter	Apaf-1 inh conf2	Rh110 interf inh	others
O=C(C[C@@H]1C=C[C@@H](NC(=O)c2ccc(F)cc2)[C@H](CO)O1)NCCc1ccccc1	·	·	5.1	·	10.9	·	·	·
CN(C)CC/C=C1\c2ccccc2Sc2ccc(Cl)cc21	i	49.1*	8.6	11.8	45.5	17.9	15.5	5.5
CC1(c2ccc([N+](=O)[O-])cc2)NC(=O)N(CC(=O)Nc2ccc(N3CCCCC3)cc2)C1=O (stereo not given)	i	32.7	·	9.0	6.9	·	·	·
C[C@@H]1CN([C@H](C)CO)C(=O)c2ccccc2-c2ccccc2CO[C@H]1CN(C)C(=O)[C@H](C)c1ccccc1	·	·	5.3	·	17.7	·	·	·
Brc1ccc(-c2nn3c(-c4ccco4)nnc3s2)o1	i	25.5	-10.1	-73.8	·	-16.4	·	·
CC(=O)c1ccc2c(c1)C1C=CCC1C(c1ccncc1)N2 (stereo not given)	i	59.6*	-19.5	-16.2	·	-11.6	30.0	6.8
CC1(CC(=O)N/N=C/c2ccc(-c3ccc(C(=O)O)cc3)o2)OCCO1	i	0.8	0.7	-2.6	-1.7	2.6	·	·
CC1=NN(c2ccccc2)C(=O)C1	i	41.3*	2.7	-21.5	-3.3	-3.3	14.8	5.0
COc1ccc2oc(C(=O)OCC(=O)N3CCC(C)CC3)c(C)c2c1	·	10.8	11.8	8.5	-11.7	-21.9	·	·
COC(=O)C1=C(C)N(Cc2ccccc2)C(=NCc2ccc(OC)cc2)N[C@H]1c1ccccc1	i	51.3*	5.6	43.8	17.8	·	12.1	6.1
COc1cccc(NC(=O)N2CC3(C2)[C@H](c2ccccc2)[C@@H](CO)N3C(=O)C2CCC2)c1	·	·	·	·	-23.4	·	·	·
CCOC(=O)Cc1csc(NC(=O)/C=C/c2ccco2)n1	i	-23.4	·	-5.9	-35.6	-31.9	·	·
O=C1CCNc2cc3ccccc3cc21	·	62.1*	0.2	-40.0	·	-5.5	19.6	11.0
